Experimental data reported in the M2OR odorant receptor database.
Where a chain is given by its changes, count along the chain named.

What was measured:
Settings in all cases: stereoisomer not certain
[1] = tested on: T1, A0A140T8K0
T1 sequence (whole entry): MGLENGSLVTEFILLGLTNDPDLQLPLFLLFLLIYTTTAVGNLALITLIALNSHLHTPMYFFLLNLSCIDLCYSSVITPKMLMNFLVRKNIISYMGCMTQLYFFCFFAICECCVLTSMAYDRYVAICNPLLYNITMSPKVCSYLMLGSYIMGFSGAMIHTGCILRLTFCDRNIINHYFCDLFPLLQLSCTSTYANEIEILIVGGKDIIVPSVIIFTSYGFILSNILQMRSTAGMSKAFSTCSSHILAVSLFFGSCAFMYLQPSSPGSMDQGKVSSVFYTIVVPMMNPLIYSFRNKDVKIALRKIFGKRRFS
In short: (§1)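 Transient luciferase assays in mammalian cell lines were common, though methods varied by source. The values come from published papers and their supplementary material, with extra details from the original authors when needed. Responsive refers to a measured signal the original authors judged statistically different from baseline, and non-responsive (inactive) to the remainder.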

[2] = tested on: T2, A0A140T8K4
T2 sequence (whole entry): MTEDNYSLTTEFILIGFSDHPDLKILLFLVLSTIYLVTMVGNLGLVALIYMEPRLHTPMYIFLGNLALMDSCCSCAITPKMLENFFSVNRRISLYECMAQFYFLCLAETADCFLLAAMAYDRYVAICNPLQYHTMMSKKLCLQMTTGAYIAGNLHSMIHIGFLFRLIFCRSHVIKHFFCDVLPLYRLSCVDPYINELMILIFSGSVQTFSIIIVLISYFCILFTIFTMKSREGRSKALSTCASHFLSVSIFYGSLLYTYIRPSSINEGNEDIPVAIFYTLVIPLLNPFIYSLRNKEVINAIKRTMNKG
In short: as §1

[3] = tested on: T3, A0A1L1SVG7
T3 sequence (whole entry): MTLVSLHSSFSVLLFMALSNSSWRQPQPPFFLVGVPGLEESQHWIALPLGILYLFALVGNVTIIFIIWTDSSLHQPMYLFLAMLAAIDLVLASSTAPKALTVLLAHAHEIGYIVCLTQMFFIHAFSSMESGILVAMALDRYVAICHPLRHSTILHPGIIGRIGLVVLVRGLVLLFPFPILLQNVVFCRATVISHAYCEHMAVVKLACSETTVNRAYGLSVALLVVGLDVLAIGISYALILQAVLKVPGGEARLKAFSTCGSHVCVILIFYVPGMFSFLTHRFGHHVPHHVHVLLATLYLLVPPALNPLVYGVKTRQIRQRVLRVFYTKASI
In short: as §1

[4] = tested on: T4, A0A2J8MY22
T4 sequence (whole entry): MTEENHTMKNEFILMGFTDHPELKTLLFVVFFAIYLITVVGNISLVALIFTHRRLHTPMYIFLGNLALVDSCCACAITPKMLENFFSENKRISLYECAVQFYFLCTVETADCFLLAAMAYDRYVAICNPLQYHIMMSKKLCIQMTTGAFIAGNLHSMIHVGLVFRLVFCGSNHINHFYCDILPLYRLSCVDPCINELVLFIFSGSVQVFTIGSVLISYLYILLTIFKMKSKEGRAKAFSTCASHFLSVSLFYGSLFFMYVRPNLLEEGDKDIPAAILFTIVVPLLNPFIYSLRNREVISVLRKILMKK
In short: as §1

[5] = tested on: T5, A0A2R8ZIW4
T5 sequence (whole entry): T4 sequence (whole entry) with V39I, I280V
In short: as §1

[6] = tested on: T6, A0A3Q7SVK8
T6 sequence (whole entry): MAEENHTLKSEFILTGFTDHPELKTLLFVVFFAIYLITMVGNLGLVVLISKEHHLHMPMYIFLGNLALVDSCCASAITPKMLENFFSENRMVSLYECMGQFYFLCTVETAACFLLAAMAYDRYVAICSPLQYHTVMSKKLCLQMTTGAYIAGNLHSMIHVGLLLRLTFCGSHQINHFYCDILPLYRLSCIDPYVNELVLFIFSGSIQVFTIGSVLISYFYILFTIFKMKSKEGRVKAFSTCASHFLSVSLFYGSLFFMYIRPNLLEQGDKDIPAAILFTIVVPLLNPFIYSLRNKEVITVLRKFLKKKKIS
In short: as §1

[7] = tested on: T7, A0A6P3DZI2
T7 sequence (whole entry): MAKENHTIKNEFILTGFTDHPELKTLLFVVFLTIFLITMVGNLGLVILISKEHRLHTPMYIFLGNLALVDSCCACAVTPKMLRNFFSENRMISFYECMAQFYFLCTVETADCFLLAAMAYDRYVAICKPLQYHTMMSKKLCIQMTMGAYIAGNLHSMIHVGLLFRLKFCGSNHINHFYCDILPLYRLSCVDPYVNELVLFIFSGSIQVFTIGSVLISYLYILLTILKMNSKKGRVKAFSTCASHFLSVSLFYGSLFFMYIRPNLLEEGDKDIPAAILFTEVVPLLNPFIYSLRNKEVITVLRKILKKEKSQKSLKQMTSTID
In short: as §1

[8] = tested on: T8, A0A6P6H1F7
T8 sequence (whole entry): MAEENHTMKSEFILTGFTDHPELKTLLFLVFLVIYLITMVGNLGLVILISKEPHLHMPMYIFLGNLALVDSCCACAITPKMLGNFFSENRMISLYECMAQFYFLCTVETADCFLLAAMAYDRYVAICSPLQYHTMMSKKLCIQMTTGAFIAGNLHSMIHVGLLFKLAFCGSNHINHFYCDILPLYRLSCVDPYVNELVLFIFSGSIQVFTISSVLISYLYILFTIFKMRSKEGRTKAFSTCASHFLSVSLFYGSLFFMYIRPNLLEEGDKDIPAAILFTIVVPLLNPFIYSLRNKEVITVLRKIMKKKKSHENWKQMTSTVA
In short: as §1

[9] = tested on: T9, O10A2 H43R H207R K258T
T9 sequence (whole entry): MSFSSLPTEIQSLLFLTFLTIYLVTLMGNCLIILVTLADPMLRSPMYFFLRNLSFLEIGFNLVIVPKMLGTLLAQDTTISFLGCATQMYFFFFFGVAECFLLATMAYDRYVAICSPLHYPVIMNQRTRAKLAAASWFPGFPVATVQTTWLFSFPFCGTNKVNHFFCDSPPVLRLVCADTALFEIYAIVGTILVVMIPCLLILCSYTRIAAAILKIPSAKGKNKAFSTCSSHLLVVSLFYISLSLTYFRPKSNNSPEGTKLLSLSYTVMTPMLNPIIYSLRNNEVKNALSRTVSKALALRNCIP
In short: as §1

[10] = tested on: T10, O10A3 C8G
T10 sequence (whole entry): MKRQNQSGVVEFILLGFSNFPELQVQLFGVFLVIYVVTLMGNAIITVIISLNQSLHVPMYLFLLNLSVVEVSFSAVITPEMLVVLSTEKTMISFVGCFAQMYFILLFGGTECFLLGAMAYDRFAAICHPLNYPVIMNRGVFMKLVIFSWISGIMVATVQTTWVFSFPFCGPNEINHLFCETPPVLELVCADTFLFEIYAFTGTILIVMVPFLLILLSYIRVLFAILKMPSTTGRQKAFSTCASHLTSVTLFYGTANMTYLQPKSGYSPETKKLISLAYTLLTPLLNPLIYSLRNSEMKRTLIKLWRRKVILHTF
In short: as §1

[11] = tested on: T11, O10A6
T11 sequence (whole entry): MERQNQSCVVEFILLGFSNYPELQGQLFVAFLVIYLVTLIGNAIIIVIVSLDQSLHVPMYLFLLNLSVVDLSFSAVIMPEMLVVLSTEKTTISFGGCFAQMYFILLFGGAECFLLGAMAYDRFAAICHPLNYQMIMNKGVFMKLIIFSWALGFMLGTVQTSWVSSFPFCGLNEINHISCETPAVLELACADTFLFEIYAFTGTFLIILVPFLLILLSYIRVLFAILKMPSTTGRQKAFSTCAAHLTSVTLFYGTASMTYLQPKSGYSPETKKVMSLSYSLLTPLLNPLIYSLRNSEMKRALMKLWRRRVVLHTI
In short: as §1

[12] = tested on: T12, O10AD G65C
T12 sequence (whole entry): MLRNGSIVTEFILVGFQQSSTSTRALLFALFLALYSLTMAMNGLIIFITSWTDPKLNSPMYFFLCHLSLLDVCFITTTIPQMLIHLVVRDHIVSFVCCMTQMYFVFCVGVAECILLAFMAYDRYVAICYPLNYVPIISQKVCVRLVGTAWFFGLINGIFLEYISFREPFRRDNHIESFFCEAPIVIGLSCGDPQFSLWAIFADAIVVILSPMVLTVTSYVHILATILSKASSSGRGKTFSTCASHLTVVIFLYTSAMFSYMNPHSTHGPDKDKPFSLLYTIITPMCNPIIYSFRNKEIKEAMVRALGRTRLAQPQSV
In short: as §1

[13] = tested on: T13, O10D3 V134A R197K
T13 sequence (whole entry): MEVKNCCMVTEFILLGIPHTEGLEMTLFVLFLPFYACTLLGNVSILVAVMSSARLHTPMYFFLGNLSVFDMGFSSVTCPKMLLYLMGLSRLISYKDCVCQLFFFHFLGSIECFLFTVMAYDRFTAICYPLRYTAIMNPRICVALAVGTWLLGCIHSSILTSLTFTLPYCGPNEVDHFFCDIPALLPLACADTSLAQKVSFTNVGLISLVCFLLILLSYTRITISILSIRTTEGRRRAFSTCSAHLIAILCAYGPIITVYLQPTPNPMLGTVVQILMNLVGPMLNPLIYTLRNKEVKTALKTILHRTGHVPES
In short: as §1

[14] = tested on: T14, O10G4 L24P V195E
T14 sequence (whole entry): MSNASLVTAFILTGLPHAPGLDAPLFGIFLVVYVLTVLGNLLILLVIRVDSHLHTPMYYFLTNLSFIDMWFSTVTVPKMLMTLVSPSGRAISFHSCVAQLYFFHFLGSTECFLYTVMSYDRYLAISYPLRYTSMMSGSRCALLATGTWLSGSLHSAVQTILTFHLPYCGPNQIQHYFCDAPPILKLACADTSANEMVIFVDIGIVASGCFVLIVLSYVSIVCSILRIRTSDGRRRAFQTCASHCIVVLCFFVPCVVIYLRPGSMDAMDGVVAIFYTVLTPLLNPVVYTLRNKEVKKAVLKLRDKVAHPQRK
In short: as §1

[15] = tested on: T15, O10G7 A18V P19Q G20A
T15 sequence (whole entry): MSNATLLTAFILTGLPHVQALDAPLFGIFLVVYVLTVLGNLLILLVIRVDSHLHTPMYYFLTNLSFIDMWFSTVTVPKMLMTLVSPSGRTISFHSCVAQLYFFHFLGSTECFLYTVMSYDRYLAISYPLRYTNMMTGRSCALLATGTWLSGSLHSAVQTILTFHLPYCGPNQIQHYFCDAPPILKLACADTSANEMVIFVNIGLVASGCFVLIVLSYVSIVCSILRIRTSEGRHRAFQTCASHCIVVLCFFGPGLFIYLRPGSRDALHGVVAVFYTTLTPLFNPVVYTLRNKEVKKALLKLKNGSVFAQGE
In short: as §1

[16] = tested on: T16, O10G7 I28V
T16 sequence (whole entry): T15 sequence (whole entry) with V18A, Q19P, A20G, I28V
In short: as §1

[17] = tested on: O10A6; remark: listed apart in the source
In short: as §1
Target sequence in this assay (as listed by the source): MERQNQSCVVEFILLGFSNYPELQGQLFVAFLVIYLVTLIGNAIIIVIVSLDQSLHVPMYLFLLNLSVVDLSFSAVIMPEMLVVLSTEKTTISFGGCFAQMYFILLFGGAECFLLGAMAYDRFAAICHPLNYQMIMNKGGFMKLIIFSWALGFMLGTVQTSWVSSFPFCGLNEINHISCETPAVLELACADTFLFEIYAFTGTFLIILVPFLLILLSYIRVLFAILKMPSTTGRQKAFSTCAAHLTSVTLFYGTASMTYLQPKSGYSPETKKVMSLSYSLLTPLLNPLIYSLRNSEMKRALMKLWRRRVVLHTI

[18] = tested on: O10A6; remark: listed apart in the source
In short: as §1
Target sequence in this assay (as listed by the source): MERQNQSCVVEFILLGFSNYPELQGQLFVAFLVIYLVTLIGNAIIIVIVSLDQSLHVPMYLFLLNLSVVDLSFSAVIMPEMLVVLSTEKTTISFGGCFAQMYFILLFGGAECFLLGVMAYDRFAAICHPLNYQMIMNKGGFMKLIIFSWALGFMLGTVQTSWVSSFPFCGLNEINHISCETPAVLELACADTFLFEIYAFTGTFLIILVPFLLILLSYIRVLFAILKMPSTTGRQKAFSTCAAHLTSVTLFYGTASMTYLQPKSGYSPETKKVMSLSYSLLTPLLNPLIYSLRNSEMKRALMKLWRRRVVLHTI

Measured: odorant receptor agonist call;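 also: active if original authors judged signal statistically different from baseline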

CC12CCC(CC1=O)C2(C)C (centres undefined)
inactive: [1] | [2] | [3]

CCCCC(=O)CC
inactive: [1] | [2] | [3]

Cc1nccnc1C
active: [4] | [5] | [6] | [8]
inactive: [2] | [7]

CC1=C(O)C(=O)OC1C (centres undefined)
inactive: [9] | [10] | [11] | [12] | [13] | [14] | [15] | [16]

COc1nccnc1CC(C)C
inactive: [2] | [7]
active: [4] | [5] | [6] | [8]

CCCCCCC(=O)[O-].[H+]
inactive: [2] | [3]

CCCCC=CCCCCC=O
active: [11]

CCc1nccnc1C
active: [4] | [5] | [6] | [8]
inactive: [2] | [7]

CCCC(S)CCOC(C)=O (centres undefined)
inactive: [9] | [10] | [11] | [12] | [13] | [14] | [15] | [16]

CCC(=O)OCCCc1ccccc1
active: [17] | [11]
inactive: [18]

CCCCC=CCCC=O
active: [11]

CCCCCCCC(=O)[O-].[H+]
inactive: [2] | [3]
